The source made the active and inactive calls. The calls are words filed in the database; no cut-off is given here.
Assays:
[1] = AUC in Wistar rat at 0.5 mg/kg, po; type: ADME, organism-based; design: dose 0.5 mg/kg, route oral; details: plasma
Procedure, shortened: (§1)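 Male Wistar rats (n = 6) received cassette dosing, either iv bolus at 0.2 mg/kg or oral gavage at 0.5 mg/kg per compound, in DMSO/PEG 200/water. Plasma levels were measured by UPLC–MS/MS.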

[2] = Clearance in Wistar rat at 0.2 mg/kg, iv; type: ADME, organism-based; design: dose 0.2 mg/kg, route intravenous; details: in vivo; procedure, shortened: as §1
in vivo = details: Wistar, rat, iv, 0.2 mg/kg
[3] = Volume of distribution at steady state in NMRI mouse at 0.2 mg/kg, iv; type: ADME, organism-based; design: dose 0.2 mg/kg, route intravenous; details: in vivo, read-out: Vdss
Procedure, shortened: (§2)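 Female NMRI mice (n = 5) given a single iv bolus (0.2 mg/kg per compound) or oral gavage (0.5 mg/kg per compound) as a cassette, in DMSO/PEG 200/water. Serial retro-orbital blood was drawn under isoflurane from 3 animals per route at 0.1 (iv), 0.25 (po), 0.5, 1, 2, 4 and 6 h. Plasma was quantified by LC–MS/MS.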

[4] = Thermodynamic aqueous solubility of the compound in phosphate buffer at pH 7.4; type: physicochemical
Procedure, shortened: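 Kinetic and thermodynamic aqueous solubilities were measured in phosphate buffer at pH 7.4.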

[5] = biological target: T1, Poly [ADP-ribose] polymerase tankyrase-2 (Homo sapiens, UniProt Q9H2K2); experiment: Inhibition of GST-tagged TNKS2 (873 to 1166 aa) (unknown origin) after 90 mins by HTRF assay
T1 sequence (Q9H2K2 whole entry): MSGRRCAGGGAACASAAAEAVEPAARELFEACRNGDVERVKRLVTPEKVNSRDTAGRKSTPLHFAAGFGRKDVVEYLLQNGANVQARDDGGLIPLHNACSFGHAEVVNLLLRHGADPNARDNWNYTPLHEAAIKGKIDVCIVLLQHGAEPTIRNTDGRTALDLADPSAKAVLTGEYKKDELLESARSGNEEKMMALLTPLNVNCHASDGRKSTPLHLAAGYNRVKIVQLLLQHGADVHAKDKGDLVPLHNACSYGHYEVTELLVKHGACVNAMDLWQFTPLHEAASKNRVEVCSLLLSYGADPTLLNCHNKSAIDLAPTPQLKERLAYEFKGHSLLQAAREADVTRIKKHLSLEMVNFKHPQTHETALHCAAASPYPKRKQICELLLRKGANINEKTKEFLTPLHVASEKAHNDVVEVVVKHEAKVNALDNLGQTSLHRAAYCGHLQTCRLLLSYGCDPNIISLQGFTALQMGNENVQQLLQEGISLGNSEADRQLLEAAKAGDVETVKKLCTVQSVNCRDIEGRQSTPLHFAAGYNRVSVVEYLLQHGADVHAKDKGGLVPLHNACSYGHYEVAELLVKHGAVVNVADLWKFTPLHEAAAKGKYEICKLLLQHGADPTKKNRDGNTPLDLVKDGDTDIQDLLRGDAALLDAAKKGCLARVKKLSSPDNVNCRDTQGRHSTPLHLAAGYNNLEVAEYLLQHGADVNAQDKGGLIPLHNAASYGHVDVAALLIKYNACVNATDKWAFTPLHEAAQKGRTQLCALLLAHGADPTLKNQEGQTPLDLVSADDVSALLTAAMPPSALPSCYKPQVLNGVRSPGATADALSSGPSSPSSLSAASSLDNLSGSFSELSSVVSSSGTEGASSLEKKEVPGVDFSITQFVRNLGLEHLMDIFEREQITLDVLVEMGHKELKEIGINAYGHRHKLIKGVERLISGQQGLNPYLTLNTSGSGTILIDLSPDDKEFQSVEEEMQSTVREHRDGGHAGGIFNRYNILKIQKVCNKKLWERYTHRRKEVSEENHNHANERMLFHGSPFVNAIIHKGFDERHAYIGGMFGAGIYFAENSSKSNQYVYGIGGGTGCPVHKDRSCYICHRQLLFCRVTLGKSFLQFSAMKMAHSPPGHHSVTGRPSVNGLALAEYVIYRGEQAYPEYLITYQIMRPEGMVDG

[6] = AUC in NMRI mouse at 0.2 mg/kg, iv; type: ADME, organism-based; design: dose 0.2 mg/kg, route intravenous; details: plasma; procedure, shortened: as §2
[7] = Tmax in NMRI mouse at 0.5 mg/kg, po; type: ADME, organism-based; design: dose 0.5 mg/kg, route oral; details: in vivo; procedure, shortened: as §2
[8] = Half life in NMRI mouse at 0.2 mg/kg, iv; type: ADME, organism-based; design: dose 0.2 mg/kg, route intravenous; details: in vivo; procedure, shortened: as §2
cells = details: Homo sapiens, RKO-F1522, 24 h
[9] = Antitumor activity against human COLO205-F1756 clone 4 cells harboring APC mutant xenografted in CrTac:NCr-Foxn1nu mouse assessed as reduction in flux normalized to tumor weight at 70 mg/kg, po bid for 9 days relative to control; type: functional, COLO 205; design: scale not given: the % may be the effect or the level left
Procedure, shortened: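 Female athymic nude mice were implanted sc in the flank with 3 million COLO205-F1756 clone 4 cells. At about 100 mm3, groups of n = 8 were gavaged at 70 mg/kg bid or with vehicle (10% DMSO, 5% Tween 20 in saline). Luminescent flux was imaged after sc D-luciferin 2 and 6 h post final dose, then tumours were excised and weighed. Mann–Whitney U test.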

Cytochrome P450 2C9 = Cytochrome P450 2C9 (Homo sapiens, UniProt P11712); experiment: Inhibition of CYP2C9 (unknown origin); type: ADME; details: human
Sequence of Cytochrome P450 2C9 (P11712 whole entry): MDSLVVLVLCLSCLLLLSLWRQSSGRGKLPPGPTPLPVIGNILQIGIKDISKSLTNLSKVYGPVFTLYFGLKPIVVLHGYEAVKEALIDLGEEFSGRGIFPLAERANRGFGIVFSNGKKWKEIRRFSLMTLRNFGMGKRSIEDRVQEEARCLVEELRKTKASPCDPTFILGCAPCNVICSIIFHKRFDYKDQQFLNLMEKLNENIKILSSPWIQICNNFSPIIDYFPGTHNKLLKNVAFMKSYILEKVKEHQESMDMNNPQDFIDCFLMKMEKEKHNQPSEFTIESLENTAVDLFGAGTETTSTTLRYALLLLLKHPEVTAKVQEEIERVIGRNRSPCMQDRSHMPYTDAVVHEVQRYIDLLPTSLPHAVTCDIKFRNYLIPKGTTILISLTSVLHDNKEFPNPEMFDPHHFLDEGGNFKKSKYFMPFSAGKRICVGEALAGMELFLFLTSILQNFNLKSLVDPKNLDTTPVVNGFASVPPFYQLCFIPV

Plasma = experiment: Drug uptake in plasma of human COLO205-F1756 clone 4 cells harboring APC mutant xenografted CrTac:NCr-Foxn1nu mouse at 70 mg/kg, po bid for 9 days measured after 2 to 6 hrs; type: ADME, organism-based, COLO 205; design: dose 70 mg/kg, route oral; details: in vivo
Procedure, shortened: (§3)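 In COLO205-F1756 clone 4 xenograft-bearing nude mice dosed orally at 70 mg/kg bid, cardiac blood and tumours were taken 2 and 6 h after the final dose. Tumours were homogenized in 3 v/w PBS, methanol-extracted with internal standard, and total levels were measured by UPLC–MS/MS (MRM, positive ion).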

COLO 205 = experiment: Effect on TCF1 level in human COLO205-F1756 clone 4 cells harboring APC mutant and TCF/LEF responsive element at 350 nM by immunoblotting; type: functional, cell-based
[10] = AUC in NMRI mouse at 0.5 mg/kg, po; type: ADME, organism-based; design: dose 0.5 mg/kg, route oral; details: plasma; procedure, shortened: as §2
[11] = Drug uptake in tumor of human COLO205-F1756 clone 4 cells harboring APC mutant xenografted CrTac:NCr-Foxn1nu mouse at 70 mg/kg, po bid for 9 days measured after 2 to 6 hrs; type: ADME, organism-based, COLO 205; design: dose 70 mg/kg, route oral; details: in vivo; procedure, shortened: as §3

For `Cn1cc(-c2ccc(-c3cncc(Cl)c3N3CCC4(CCNC4=O)CC3)cc2)cn1`, the AUC [1] was 288 ng·h/mL, the clearance [2] was 26 mL/min/kg and the half-life (in vivo) was 58.2 min. The Vd [3] was 1.1 L/kg, the Therm_solubility [4] was 6 µg/mL and the IC50 [5] was 15 µM. For the same molecule, the AUC [6] was 107 ng·h/mL, the Tmax [7] was 15 min and the half-life [8] was 33 min. For the same molecule, the IC50 (cells) was > 10 µM, the Activity [9] was 80% and the “inhibition (INH)” value (Cytochrome P450 2C9) was “Not Active”. The Drug uptake (Plasma) was “Active”, the Activity (COLO 205) was “inactive” and the AUC [10] was 143 ng·h/mL. The Drug uptake [11] was “Active”.

Source: ChEMBL document CHEMBL3407438, “Discovery of potent, orally bioavailable, small-molecule inhibitors of WNT signaling from a cell-based pathway screen” (J Med Chem, 2015)
